Source: PubChem BioAssay AID504413 (Broad Institute, 2011)
Results filed as inconclusive are left out. Calls of active or inactive are those of the source.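 How the source made its calls: active means in every test run, the fitted curve rises past 10% of the positive control effect within the tested doses; inconclusive means runs disagree, or a flat fit at moderate level, or poor fit; inactive means all runs inactive, including signal going the wrong way.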

Test system: MEF A1-2A-BIM cells, caspase-3/7 Glo luminescence
Experiment: caspase-3/7 activation in A1-dependent MEFs, dose response, A1 inhibitor project, cell-based, A1-2A-BIM MEF, luminescence, dry powder (AID 504413)
Settings: not given
Method in brief: (§1)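 Test system: mouse embryonic fibroblasts co-expressing A1-2A-BIM, primed for A1 dependence; medium: RPMI-1640, 10% FBS; timing: 37 °C compound 3 h, room-temperature reagent 1 h; signal: Caspase-3/7 luminescence from DEVD-luciferin substrate reagent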

SMILES	AC10
COCCn1c(=O)c([N+](=O)[O-])c(Cl)c2ccccc21	1.9 µM
Cc1ccc(S(=O)(=O)c2c([N+](=O)[O-])c(=O)n(C)c3ccccc23)cc1	7.02 µM
Cc1ccc(Sc2c([N+](=O)[O-])c(=O)n(C)c3ccccc23)cc1	7.28 µM
Cn1c(=O)c([N+](=O)[O-])c(Sc2ccccn2)c2ccccc21	3.78 µM
Cn1c(=O)c([N+](=O)[O-])c(Cl)c2ccccc21	2.6 µM

Test system: not listed separately
Experiment: as above
Settings: MEF A1-2A-BIM cells, caspase-3/7 Glo luminescence; stronger effect = higher value
Method in brief: as §1

SMILES	max activity
COc1ccc(CCNc2nc(N3CCCC3)nc(N3CCCC3)n2)cc1OC	4.48% (inactive)
COc1nc2ccccc2c(Cl)c1[N+](=O)[O-]	-3.3% (inactive)
Cn1c(=O)c(Sc2ccccn2)c(Sc2ccccn2)c2ccccc21	-0.138% (inactive)
COc1c([N+](=O)[O-])c(=O)n(C)c2ccccc12	-4.02% (inactive)
C/C(=N\Nc1nc(N2CCCCC2)nc(N2CCCCC2)n1)c1ccc(F)cc1	0.285% (inactive)
COc1ccc(CCNc2nc(N3CCOCC3)nc(N3CCOCC3)n2)cc1OC	-1.95% (inactive)
O=C(COc1ccc(Cl)cc1Cl)NNc1nc(N2CCOCC2)nc(N2CCOCC2)n1	-3.81% (inactive)
CCn1c(=O)c(Sc2ccc(C)cc2)c(Sc2ccc(C)cc2)c2ccccc21	3.42% (inactive)
COc1ccc(N2CCN(c3nc(NCCc4ccc(OC)c(OC)c4)nc(N4CCOCC4)n3)CC2)cc1	-3.19% (inactive)
COCCn1c(=O)c(Sc2ccc(C)cc2)c(Sc2ccc(C)cc2)c2ccccc21	4.03% (inactive)
Cc1ccc(Sc2c(Sc3ccc(C)cc3)c3ccccc3n(C)c2=O)cc1	0.915% (inactive)
COc1nc2ccccc2c(Sc2ccc(C)cc2)c1[N+](=O)[O-]	-2.09% (inactive)
Cc1ccc(Sc2c(Sc3ccc(C)cc3)c3ccccc3n(Cc3ccccc3)c2=O)cc1	6.71% (inactive)
O=c1[nH]c2ccccc2c(O)c1[N+](=O)[O-]	0.403% (inactive)
